From ChEMBL document CHEMBL1153427, “1-Sulfonyl-4-acylpiperazines as selective cannabinoid-1 receptor (CB1R) inverse agonists for the treatment of obesity” (J Med Chem, 2009) come the findings set out here.

One data set addresses Cannabinoid receptor 1 (Homo sapiens, UniProt P21554). The experiment in a line: Displacement of [3H]CP-55940 from human recombinant CB1R expressed in CHO cells. The class given is cell-based. In outline:
(§1)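 Radioligand competition used 0.5 nM [³H]CP55940 with recombinant human CB1R-CHO or CB2R-CHO membranes. Bound and free ligand were separated by filtration, and IC₅₀ came from nonlinear curve fitting.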
A general note: Displacement assays read how much labelled ligand stays bound in the presence of the test substance.

Another data set deals with Cannabinoid receptor 2 (Homo sapiens, UniProt P34972). The experiment in a line: Displacement of [3H]CP-55940 from human recombinant CB2R expressed in CHO cells. The class given is cell-based. Summed up:
as §1

Data set [1] is described as follows: Plasma clearance in Sprague-Dawley rat at 1 mg/kg, iv and 2 mg/kg, po. The class given is ADME, organism-based. In outline: (§2)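 Male Sprague-Dawley rats received 1 mpk intravenously or 2 mpk orally. Blood was drawn at various time points into lithium heparin and centrifuged, and plasma was stored at -70 °C. Plasma was extracted by protein precipitation and analysed by LC-MS/MS.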

A short description of data set [2]: Volume of distribution at steady state in Sprague-Dawley rat at 1 mg/kg, iv and 2 mg/kg, po. To be noted: in vivo, read-out: Vdss. The class given is ADME, organism-based. In outline:
as §2

A short description of data set [3]: Bioavailability in Sprague-Dawley rat at 1 mg/kg, iv and 2 mg/kg, po. To be noted: in vivo. The class given is ADME, organism-based. Summed up: as §2
A short description of data set [4]: Ratio of drug level in brain to plasma in Sprague-Dawley rat at 1 mg/kg, iv and 2 mg/kg, po after 4 hrs. The class given is ADME, organism-based.
In data set [5] the test system is Rattus norvegicus. The experiment in a line: Reduction of body weight in diet induced obese Sprague-Dawley rat at 3 mg/kg, po. The class given is functional. Summed up:
(§3)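 Male DIO rats were acclimated at least 3 days in an automated food-intake system, where computer-linked balances logged grams of food eaten every 5 min. They were fed milled MHF diet throughout. Compound or vehicle (10% Tween-80 in water) was given by oral gavage 1 h before dark-cycle onset. Overnight food intake and body-weight change were measured against vehicle, with significance set at P < 0.05.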

The next data set concerns the target Cytochrome P450 3A4 (Homo sapiens, UniProt P08684). The experiment in a line: Inhibition of CYP3A4. The class given is ADME.
Another data set addresses Cytochrome P450 2C9 (Homo sapiens, UniProt P11712). The data set is described as follows: Inhibition of CYP2C9. The class given is ADME.
Another data set deals with T1, Cytochrome P450 2C8 (Homo sapiens, UniProt P10632).
T1 sequence (P10632 whole entry): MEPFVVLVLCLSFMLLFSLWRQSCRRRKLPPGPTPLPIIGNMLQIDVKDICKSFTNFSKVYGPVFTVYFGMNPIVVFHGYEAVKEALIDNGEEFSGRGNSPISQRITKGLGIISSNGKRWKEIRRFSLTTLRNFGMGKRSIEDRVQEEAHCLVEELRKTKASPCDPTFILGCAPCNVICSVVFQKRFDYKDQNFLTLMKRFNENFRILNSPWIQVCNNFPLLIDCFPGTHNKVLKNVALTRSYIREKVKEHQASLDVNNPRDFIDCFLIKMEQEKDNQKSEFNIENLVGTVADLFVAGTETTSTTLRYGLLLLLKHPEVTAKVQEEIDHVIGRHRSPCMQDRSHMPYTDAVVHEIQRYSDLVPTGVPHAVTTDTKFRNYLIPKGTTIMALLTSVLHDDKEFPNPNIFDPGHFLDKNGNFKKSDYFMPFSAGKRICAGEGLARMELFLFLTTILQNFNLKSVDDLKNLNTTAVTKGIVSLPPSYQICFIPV
The experiment in a line: Inhibition of CYP2C8. The class given is ADME.

Data set [6] can be described thus: Half life in Sprague-Dawley rat at 1 mg/kg, iv and 2 mg/kg, po. The class given is ADME, organism-based. To be noted: in vivo. In outline: as §2
The species named for data set [7] is Rattus norvegicus. The experiment in a line: Reduction of overnight food intake in diet induced obese Sprague-Dawley rat assessed as minimal effective dose. The class given is functional. To be noted: feed or water, read-out: MED. In outline:
as §3

The nature of data set [8]: Plasma clearance in dog. The class given is ADME, organism-based, Canis lupus familiaris.
Data set [9] can be described thus: Volume of distribution at steady state in dog. The class given is ADME, organism-based, Canis lupus familiaris. To be noted: in vivo, read-out: Vdss.
Data set [10] can be described thus: Half life in dog. The class given is ADME, organism-based, Canis lupus familiaris. To be noted: in vivo.
A short description of data set [11]: Cmax in dog. The class given is ADME, organism-based, Canis lupus familiaris. To be noted: in vivo.
Data set [12] can be described thus: Bioavailability in dog. The class given is ADME, organism-based, Canis lupus familiaris. To be noted: in vivo.
A short description of data set [13]: Plasma clearance in rhesus monkey. The class given is ADME, organism-based, Macaca mulatta.
Data set [14] in a line: Volume of distribution at steady state in rhesus monkey. The class given is ADME, organism-based, Macaca mulatta. To be noted: in vivo, read-out: Vdss.
Data set [15] in a line: Half life in rhesus monkey. The class given is ADME, organism-based, Macaca mulatta. To be noted: in vivo.
Data set [16] in a line: Cmax in rhesus monkey. The class given is ADME, organism-based, Macaca mulatta. To be noted: in vivo.
Data set [17] in a line: Oral bioavailability in rhesus monkey. The class given is ADME, organism-based, Macaca mulatta. To be noted: in vivo.
The nature of data set [18]: Cmax in Sprague-Dawley rat at 1 mg/kg, iv and 2 mg/kg, po. To be noted: in vivo. The class given is ADME, organism-based. Summed up: as §2

Cannabinoid receptor 1, sequence (P21554 whole entry): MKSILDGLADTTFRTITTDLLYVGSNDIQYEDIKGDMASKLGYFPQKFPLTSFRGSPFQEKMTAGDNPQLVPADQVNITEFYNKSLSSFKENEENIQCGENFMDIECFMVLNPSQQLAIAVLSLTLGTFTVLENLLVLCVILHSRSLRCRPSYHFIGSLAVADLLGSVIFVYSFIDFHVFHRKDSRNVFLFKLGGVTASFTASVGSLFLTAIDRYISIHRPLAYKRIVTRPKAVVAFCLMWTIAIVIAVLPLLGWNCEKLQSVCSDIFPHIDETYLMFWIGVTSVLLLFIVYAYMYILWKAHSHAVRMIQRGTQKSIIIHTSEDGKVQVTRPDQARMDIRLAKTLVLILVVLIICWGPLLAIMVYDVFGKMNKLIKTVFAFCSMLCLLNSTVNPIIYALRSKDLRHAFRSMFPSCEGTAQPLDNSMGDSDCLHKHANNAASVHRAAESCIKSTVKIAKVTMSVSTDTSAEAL
Cytochrome P450 2C9, sequence (P11712 whole entry): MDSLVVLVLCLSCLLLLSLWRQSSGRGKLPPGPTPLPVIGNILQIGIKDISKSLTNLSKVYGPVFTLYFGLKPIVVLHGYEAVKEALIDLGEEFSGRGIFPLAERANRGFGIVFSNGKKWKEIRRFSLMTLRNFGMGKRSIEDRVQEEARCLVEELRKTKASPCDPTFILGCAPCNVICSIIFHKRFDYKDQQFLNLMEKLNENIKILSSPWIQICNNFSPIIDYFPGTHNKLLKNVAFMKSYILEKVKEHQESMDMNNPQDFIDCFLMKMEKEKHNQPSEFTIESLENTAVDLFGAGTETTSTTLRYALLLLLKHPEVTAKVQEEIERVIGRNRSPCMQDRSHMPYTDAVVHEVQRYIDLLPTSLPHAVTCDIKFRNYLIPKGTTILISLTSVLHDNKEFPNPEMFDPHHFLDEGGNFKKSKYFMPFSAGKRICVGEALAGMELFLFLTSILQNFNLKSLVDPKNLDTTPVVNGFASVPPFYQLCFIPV
Cytochrome P450 3A4, sequence (P08684 whole entry): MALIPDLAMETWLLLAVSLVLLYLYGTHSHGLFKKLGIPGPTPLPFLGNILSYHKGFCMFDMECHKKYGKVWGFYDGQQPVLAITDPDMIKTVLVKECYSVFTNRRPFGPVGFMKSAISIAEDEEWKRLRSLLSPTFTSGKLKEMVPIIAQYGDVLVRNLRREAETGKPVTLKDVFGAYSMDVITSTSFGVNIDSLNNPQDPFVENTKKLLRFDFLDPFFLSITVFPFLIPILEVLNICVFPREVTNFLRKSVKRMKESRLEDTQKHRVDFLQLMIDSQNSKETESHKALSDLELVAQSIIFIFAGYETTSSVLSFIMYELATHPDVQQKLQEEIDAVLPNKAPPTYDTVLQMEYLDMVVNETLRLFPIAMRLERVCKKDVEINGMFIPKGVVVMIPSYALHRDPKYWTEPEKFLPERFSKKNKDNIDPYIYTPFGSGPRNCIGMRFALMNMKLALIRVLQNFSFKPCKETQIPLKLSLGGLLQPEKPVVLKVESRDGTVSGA
Cannabinoid receptor 2, sequence (P34972 whole entry): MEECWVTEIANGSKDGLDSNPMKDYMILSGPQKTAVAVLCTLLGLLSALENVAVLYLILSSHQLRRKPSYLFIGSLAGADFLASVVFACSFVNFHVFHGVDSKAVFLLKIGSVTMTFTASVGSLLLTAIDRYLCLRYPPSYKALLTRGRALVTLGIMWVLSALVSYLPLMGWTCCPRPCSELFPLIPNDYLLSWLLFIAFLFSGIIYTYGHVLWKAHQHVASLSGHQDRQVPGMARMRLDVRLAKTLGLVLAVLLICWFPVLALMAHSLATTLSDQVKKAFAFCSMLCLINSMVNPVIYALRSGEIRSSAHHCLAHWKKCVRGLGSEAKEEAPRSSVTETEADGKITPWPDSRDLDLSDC

Usually IC50 stands for the concentration at which inhibition is half-maximal. A word on the bioavailability: it is the share of a dose that reaches the circulation, judged against a reference dose that is usually intravenous. For orientation: Kp means the ratio of the level in a tissue or fluid to that in plasma or blood. By half-life is commonly meant how long it takes for the measured level to halve. Usually Cmax stands for the maximum level reached in the sampled fluid or tissue. Turning to `O=C([C@@H]1C[C@H]1c1ccc(C(F)(F)F)cc1)N1CCN(S(=O)(=O)c2cc(-c3nnc[nH]3)cc(C(F)(F)F)c2)CC1`, the IC50 at Cannabinoid receptor 1 is 0.0002 µM; at Cannabinoid receptor 2, over 10 µM; against Cytochrome P450 3A4, 4.7 µM; against Cytochrome P450 2C9, 6 µM; at Cytochrome P450 2C8 it was 15 µM. Also, the clearance in data set [1] is 23.7 mL/min/kg; in data set [8], 1.4 mL/min/kg; in [13] it was 14.6 mL/min/kg. Moreover, the Vd stood at 3.8 L/kg in [2], 1.1 L/kg in [9] and 2.5 L/kg in [14]. Also, the bioavailability in data set [3] was 31%; in data set [12], 26%; in data set [17] it was under 2%. The Kp at 4 h in data set [4] stood at 0.2. Moreover, in the data set with Rattus norvegicus [5], the Activity is on record as -14 g. Besides, the half-life was 3.8 h in data set [6], 8.6 h in [10] and 2 h in [15]. The minimal effective dose in the data set filed under Rattus norvegicus [7] is 0.3 mg/kg. The values for the Cmax in data set [11], in data set [16] and in data set [18] were 210 nM, 3 nM and 190 nM, respectively.
